Laboratory results taken from ChEMBL document CHEMBL1124493, “Synthesis and tumor uptake of 5-82Br- and 5-131I-labeled 5-halo-1-(2-fluoro-2-deoxy-beta-D-ribofuranosyl)uracils” (J Med Chem, 1989).
Values belong to the compound of their own block, whether it stands above or below them.

Experiments:
[1] = tested on: Mus musculus; experiment: Biodistribution of intravenously injected [82Br]-labeled compound in tumor of BDF1 female mice bearing subcutaneous Lewis lung carcinoma after 1 hours; assay type: ADME, organism-based; settings: in vivo, iv
[2] = tested on: Mus musculus; experiment: Biodistribution of intravenously injected [82Br]-labeled compound in spleen of BDF1 female mice bearing subcutaneous Lewis lung carcinoma after 1 hours; assay type: ADME, organism-based; settings: in vivo, iv
In short: (§1)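 Female BDF1 mice with subcutaneous Lewis lung carcinoma given an iv injection of [82Br]-labelled nucleoside, 47-130 μg carrying 20-60 kBq 82Br. Tissues were excised, weighed wet and γ-counted. Values are percent injected dose per gram of wet tissue, mean ± standard deviation of six animals, with organ-to-tumour ratios derived.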

[3] = tested on: Mus musculus; experiment: Biodistribution of intravenously injected [82Br]-labeled compound in spleen of BDF1 female mice bearing subcutaneous Lewis lung carcinoma after 2 hours; assay type: ADME, organism-based; settings: in vivo, iv
[4] = tested on: Mus musculus; experiment: Biodistribution of intravenously injected [82Br]-labeled compound in spleen of BDF1 female mice bearing subcutaneous Lewis lung carcinoma after 24 hours; assay type: ADME, organism-based; settings: in vivo, iv
[5] = tested on: Mus musculus; experiment: Biodistribution of intravenously injected [82Br]-labeled compound in bone of BDF1 female mice bearing subcutaneous Lewis lung carcinoma after 8 hours; assay type: ADME, organism-based, Bone element; settings: in vivo, iv
In short: (§2)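 82Br-labeled nucleoside given intravenously to female BDF1 mice bearing subcutaneous Lewis lung carcinoma, at 47-130 μg carrying 20-60 kBq. Mice sacrificed at each time point. Wet-weighed tissues γ-counted. Values are percent injected dose per gram wet tissue, mean ± SD, n = 6.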

[6] = tested on: Mus musculus; experiment: Biodistribution of intravenously injected [82Br]-labeled compound in gut of BDF1 female mice bearing subcutaneous Lewis lung carcinoma after 2 hours; assay type: ADME, organism-based; settings: in vivo, iv; in short: as §1
[7] = tested on: Mus musculus; experiment: Biodistribution of intravenously injected [82Br]-labeled compound in heart of BDF1 female mice bearing subcutaneous Lewis lung carcinoma after 8 hours; assay type: ADME, organism-based; settings: in vivo, iv; in short: as §1
[8] = tested on: Mus musculus; experiment: Biodistribution of intravenously injected [82Br]-labeled compound in kidney of BDF1 female mice bearing subcutaneous Lewis lung carcinoma after 1 hours; assay type: ADME, organism-based; settings: in vivo, iv; in short: as §1
[9] = tested on: Mus musculus; experiment: Biodistribution of intravenously injected [82Br]-labeled compound in kidney of BDF1 female mice bearing subcutaneous Lewis lung carcinoma after 24 hours; assay type: ADME, organism-based; settings: in vivo, iv; in short: as §1
[10] = tested on: Mus musculus; experiment: Biodistribution of intravenously injected [82Br]-labeled compound in kidney of BDF1 female mice bearing subcutaneous Lewis lung carcinoma after 4 hours; assay type: ADME, organism-based; settings: in vivo, iv; in short: as §1
[11] = tested on: Mus musculus; experiment: Biodistribution of intravenously injected [82Br]-labeled compound in liver of BDF1 female mice bearing subcutaneous Lewis lung carcinoma after 0.25 hours; assay type: ADME, organism-based; settings: in vivo, iv; in short: as §1
[12] = tested on: Mus musculus; experiment: Biodistribution of intravenously injected [82Br]-labeled compound in liver of BDF1 female mice bearing subcutaneous Lewis lung carcinoma after 0.50 hours; assay type: ADME, organism-based; settings: in vivo, iv, 0.5 h; in short: as §1
[13] = tested on: Mus musculus; experiment: Biodistribution of intravenously injected [82Br]-labeled compound in blood of BDF1 female mice bearing subcutaneous Lewis lung carcinoma after 0.50 hours; assay type: ADME, organism-based; settings: in vivo, iv, 0.5 h; in short: as §2
[14] = tested on: Mus musculus; experiment: Biodistribution of intravenously injected [82Br]-labeled compound in blood of BDF1 female mice bearing subcutaneous Lewis lung carcinoma after 1 hours; assay type: ADME, organism-based; settings: in vivo, iv; in short: as §2
[15] = tested on: Mus musculus; experiment: Biodistribution of intravenously injected [82Br]-labeled compound in blood of BDF1 female mice bearing subcutaneous Lewis lung carcinoma after 4 hours; assay type: ADME, organism-based; settings: in vivo, iv; in short: as §2
[16] = tested on: Mus musculus; experiment: Biodistribution of intravenously injected [82Br]-labeled compound in blood of BDF1 female mice bearing subcutaneous Lewis lung carcinoma after 8 hours; assay type: ADME, organism-based; settings: in vivo, iv; in short: as §2
[17] = tested on: Mus musculus; experiment: Biodistribution of intravenously injected [82Br]-labeled compound in muscle of BDF1 female mice bearing subcutaneous Lewis lung carcinoma after 24 hours; assay type: ADME, organism-based, Muscle tissue; settings: in vivo, iv; in short: as §1
[18] = tested on: Mus musculus; experiment: Biodistribution of intravenously injected [82Br]-labeled compound in muscle of BDF1 female mice bearing subcutaneous Lewis lung carcinoma after 4 hours; assay type: ADME, organism-based, Muscle tissue; settings: in vivo, iv; in short: as §1
[19] = tested on: Mus musculus; experiment: Biodistribution of intravenously injected [82Br]-labeled compound in skin of BDF1 female mice bearing subcutaneous Lewis lung carcinoma after 1 hours; assay type: ADME, organism-based, Zone of skin; settings: in vivo, iv; in short: as §1
[20] = tested on: Mus musculus; experiment: Biodistribution of intravenously injected [82Br]-labeled compound in liver of BDF1 female mice bearing subcutaneous Lewis lung carcinoma after 24 hours; assay type: ADME, organism-based; settings: in vivo, iv; in short: as §1
[21] = tested on: Mus musculus; experiment: Biodistribution of intravenously injected [82Br]-labeled compound in spleen of BDF1 female mice bearing subcutaneous Lewis lung carcinoma after 8 hours; assay type: ADME, organism-based; settings: in vivo, iv
[22] = tested on: Mus musculus; experiment: Biodistribution of intravenously injected [131I]-labeled compound in bone of BDF1 female mice bearing subcutaneous Lewis lung carcinoma after 24 hours; assay type: ADME, organism-based, Bone element; settings: in vivo, iv
In short: (§3)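 Female BDF1 mice bearing subcutaneous Lewis lung carcinoma received a single intravenous dose of 0.5-1.8 μg of the 131I-labeled nucleoside (55-110 kBq). They were sacrificed at set times, and tissues were weighed wet and γ-counted. Activity is expressed as percent of injected dose per gram of wet tissue, given as mean ± standard deviation for six animals.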

[23] = tested on: Mus musculus; experiment: Biodistribution of intravenously injected [131I]-labeled compound in blood of BDF1 female mice bearing subcutaneous Lewis lung carcinoma after 2 hours; assay type: ADME, organism-based; settings: in vivo, iv; in short: as §3
[24] = tested on: Mus musculus; experiment: Biodistribution of intravenously injected [131I]-labeled compound in gut of BDF1 female mice bearing subcutaneous Lewis lung carcinoma after 0.50 hours; assay type: ADME, organism-based; settings: in vivo, iv, 0.5 h; in short: as §3
[25] = tested on: Mus musculus; experiment: Biodistribution of intravenously injected [131I]-labeled compound in heart of BDF1 female mice bearing subcutaneous Lewis lung carcinoma after 1 hours; assay type: ADME, organism-based; settings: in vivo, iv; in short: as §3
[26] = tested on: Mus musculus; experiment: Biodistribution of intravenously injected [131I]-labeled compound in kidney of BDF1 female mice bearing subcutaneous Lewis lung carcinoma after 2 hours; assay type: ADME, organism-based; settings: in vivo, iv; in short: as §3
[27] = tested on: Mus musculus; experiment: Biodistribution of intravenously injected [131I]-labeled compound in lung of BDF1 female mice bearing subcutaneous Lewis lung carcinoma after 2 hours; assay type: ADME, organism-based; settings: in vivo, iv; in short: as §3
[28] = tested on: Mus musculus; experiment: Biodistribution of intravenously injected [131I]-labeled compound in liver of BDF1 female mice bearing subcutaneous Lewis lung carcinoma after 8 hours; assay type: ADME, organism-based; settings: in vivo, iv; in short: as §3
[29] = tested on: Mus musculus; experiment: Biodistribution of intravenously injected [131I]-labeled compound in muscle of BDF1 female mice bearing subcutaneous Lewis lung carcinoma after 0.25 hours; assay type: ADME, organism-based, Muscle tissue; settings: in vivo, iv; in short: as §3
[30] = tested on: Mus musculus; experiment: Biodistribution of intravenously injected [131I]-labeled compound in muscle of BDF1 female mice bearing subcutaneous Lewis lung carcinoma after 0.5 hours; assay type: ADME, organism-based, Muscle tissue; settings: in vivo, iv; in short: as §3
[31] = tested on: Mus musculus; experiment: Biodistribution of intravenously injected [131I]-labeled compound in stomach of BDF1 female mice bearing subcutaneous Lewis lung carcinoma after 0.50 hours; assay type: ADME, organism-based; settings: in vivo, iv, 0.5 h
In short: (§4)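 Female BDF1 mice with subcutaneous Lewis lung carcinoma given i.v. 0.5-1.8 μg of 131I-labeled nucleoside (55-110 kBq). Killed at set times. Tissues weighed wet and γ-counted. Radioactivity expressed as percent injected dose per gram wet tissue, mean ± SD of six animals.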

[32] = tested on: Mus musculus; experiment: Biodistribution of intravenously injected [131I]-labeled compound in skin of BDF1 female mice bearing subcutaneous Lewis lung carcinoma after 24 hours; assay type: ADME, organism-based, Zone of skin; settings: in vivo, iv; in short: as §4
[33] = tested on: Mus musculus; experiment: Biodistribution of intravenously injected [131I]-labeled compound in spleen of BDF1 female mice bearing subcutaneous Lewis lung carcinoma after 4 hours; assay type: ADME, organism-based; settings: in vivo, iv; in short: as §4
[34] = tested on: Mus musculus; experiment: Biodistribution of intravenously injected [131I]-labeled compound in stomach of BDF1 female mice bearing subcutaneous Lewis lung carcinoma after 2 hours; assay type: ADME, organism-based; settings: in vivo, iv; in short: as §4
[35] = species: Mus musculus; experiment: Other urinary compounds observed in BDF1 female mice bearing lewis lung tumor after 6-7 hr of injected [131I]-compound; assay type: functional, tissue-based; settings: Urine
[36] = species: Mus musculus; experiment: Urinary [131I]- compound observed in BDF1 female mice bearing lewis lung tumor after 2-3 hr of injected [131I]-compound; assay type: functional, tissue-based; settings: Urine
[37] = tested on: Mus musculus; experiment: Biodistribution of intravenously injected [131I]-labeled compound in tumor of BDF1 female mice bearing subcutaneous Lewis lung carcinoma after 24 hours; assay type: ADME, organism-based; settings: in vivo, iv; in short: as §4
[38] = tested on: Mus musculus; experiment: Biodistribution of intravenously injected [131I]-labeled compound in tumor of BDF1 female mice bearing subcutaneous Lewis lung carcinoma after 0.25 hours; assay type: ADME, organism-based; settings: in vivo, iv; in short: as §4

Injected dose/g [1]: 0.67% | Injected dose/g [2]: 0.38% | Injected dose/g [3]: 0.35% | Injected dose/g [4]: 0.24% | Injected dose/g [5]: 0.23% | Injected dose/g [6]: 0.41% | Injected dose/g [7]: 0.45% | Injected dose/g [8]: 1.12% | Injected dose/g [9]: 0.36% | Injected dose/g [10]: 0.48% | Injected dose/g [11]: 1.45% | Injected dose/g [12]: 0.65% | Injected dose/g [13]: 1.36% | Injected dose/g [14]: 0.78% | Injected dose/g [15]: 0.6% | Injected dose/g [16]: 0.72% | Injected dose/g [17]: 0.09% | Injected dose/g [18]: 0.12% | Injected dose/g [19]: 0.45% | Injected dose/g [20]: 0.18% | Injected dose/g [21]: 0.34%
SMILES: O=c1[nH]c(=O)n([C@H]2O[C@@H](CO)[C@H](O)[C@H]2F)cc1Br

Injected dose/g [22]: 0.07% | Injected dose/g [23]: 8.9% | Injected dose/g [24]: 2.8% | Injected dose/g [25]: 5.8% | Injected dose/g [26]: 8.5% | Injected dose/g [27]: 5.1% | Injected dose/g [28]: 1.4% | Injected dose/g [29]: 2.5% | Injected dose/g [30]: 2% | Injected dose/g [31]: 4.6% | Injected dose/g [32]: 0.1% | Injected dose/g [33]: 1.8% | Injected dose/g [34]: 4% | Injected dose/g [37]: 0.08% | Injected dose/g [38]: 4.9%
SMILES: O=c1[nH]c(=O)n([C@@H]2O[C@H](CO)[C@@H](O)[C@H]2F)cc1I
Radioactive constituents [35]: 0% | Radioactive constituents [36]: 82.8%
